rCAG RNA binder = binders of r(CAG) RNA repeats, primary screen, biochemical, fluorescence. 1.3% of 370,000 active. inhibition, % at 3 µM. r(CAG) RNA repeat, TO-PRO-1 dye displacement fluorescence;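 active = inhibition above the plate cutoff, the mean of all test compounds on that plate plus 3 SD, cut at about 35% in these data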;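 also: 0% = DMSO alone and 100% = 100 µM mitoxantrone as full dye displacement; higher means more dye released from RNA so lower well fluorescence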
ABHD4 inh = ABHD4 inhibitors, primary screen, biochemical, fluorescence polarization, mouse | (Lyso)-N-acylphosphatidylethanolamine lipase (Mus musculus), Q8VD66 | purified mABHD4, FP-Rh probe fluorescence polarization | inhibition, % at 8.92 µM | 0.54% of 370,000 active | AID 720543, 2013;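 active = inhibition exceeding the mean over every tested compound plus 3 SD, cut at about 30% in these data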;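 also: 0% = plate median of compound wells and 100% = S159A mutant with DMSO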
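Material: mouse ABHD4 enzyme, wild type; Benchmarks: S159A mutant high control, sample median low control; Buffer or medium: HEPES pH 7.0, NaCl, Pluronic buffer; Signal: fluorescence polarization; Read-out: percent inhibition of probe binding, normalized to plate controls; Timing: pre-incubation 45 min, probe exposure 60 min, at 25 °C; Dosing: 8.92 µM, single dose.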
SIAE inh = human SIAE inhibitors, primary screen, biochemical, fluorescence polarization, FP-Rh probe, 1536-well HTS. Sialate O-acetylesterase (Homo sapiens), Q9HAT2. inhibition, % at 9.66 µM. 0.69% of 370,000 active. SIAE FP-Rh probe binding;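 active = inhibition above a cutoff: mean of compounds within the control limits plus 3 SD of those, cut at about 17% in these data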;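 also: 0% = plate median of compound wells and 100% = probe without SIAE protein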
PRMT1 FP inh = PRMT1 methyltransferase inhibitors, primary screen, biochemical, fluorescence polarization; Protein arginine N-methyltransferase 1 (Homo sapiens), Q99873; recombinant PRMT1, activity-based probe fluorescence polarization; inhibition, % at 2.79 µM; 1.3% of 370,000 active;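 active = inhibition above about 21% made by adding two undisclosed values, limit read from the data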
Target sequence (Q99873 whole entry, looked up): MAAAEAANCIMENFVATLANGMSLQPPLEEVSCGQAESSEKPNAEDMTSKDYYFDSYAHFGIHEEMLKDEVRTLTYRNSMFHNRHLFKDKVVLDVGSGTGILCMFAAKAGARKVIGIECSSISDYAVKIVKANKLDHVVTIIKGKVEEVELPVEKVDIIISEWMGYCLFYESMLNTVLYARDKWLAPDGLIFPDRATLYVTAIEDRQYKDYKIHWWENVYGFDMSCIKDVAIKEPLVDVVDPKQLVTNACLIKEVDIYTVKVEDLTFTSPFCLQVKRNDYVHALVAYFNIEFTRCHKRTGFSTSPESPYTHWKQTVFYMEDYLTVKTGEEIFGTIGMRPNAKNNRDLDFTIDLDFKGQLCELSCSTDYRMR
TCR CD3 inh = inhibitors of human TCR-CD3 interaction, primary screen, biochemical, fluorescence, TAMRA-labeled TCR probe; T-cell receptor (TCR); inhibition, % at 9.4 µM; 0.37% of 360,000 active; AID 651800, 2012; in the data active = inhibition above about 19%;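 also: recombinant mutant TCR 2C K166C tagged with TAMRA read by polarization; 0% = receptor in buffer alone and 100% = receptor with positive control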
* = called active by the depositor; nt = not tested or not shown. An excerpt weighted towards active compounds, which were near 3.3% of everything screened.

SMILES	rCAG RNA binder	ABHD4 inh	SIAE inh	PRMT1 FP inh	TCR CD3 inh
COc1ccc(S(=O)(=O)N(C)C[C@H]2Oc3ccc(NC(=O)Nc4ccc5c(c4)OCO5)cc3CC(=O)N([C@@H](C)CO)C[C@@H]2C)cc1	13.0	-1.1	17.7*	0.7	-4.9
Cn1ccc2c(-c3ccc(F)nc3)cc3c(c21)C1CCC3C1 (stereo unspecified)	4.7	0.4	3.1	22.8*	1.0
O=C(O)c1cccc(-n2cccc2/C=C/[N+](=O)[O-])c1	13.1	12.4	-5.5	26.4*	0.3
COc1ccc(N=C2NC(=O)/C(=C\c3ccco3)S2)cc1	17.1	5.3	2.2	7.3	6.1
CC(C)[C@H](NC(=O)OC(C)(C)C)c1cc(C(=O)NCCc2c[nH]c3ccccc23)c(N)s1	8.0	4.1	11.1	2.6	-2.6
CN(C(=O)CCn1nnc(-c2cccs2)n1)C1CCCCC1	3.2	-0.2	-4.6	-0.8	nt
CC(=O)C1=C(c2cccc([N+](=O)[O-])c2)N(C(C)=O)n2c(C)nnc2S1	-0.4	-6.8	-1.6	75.5*	-1.3
COc1ccccc1NS(=O)(=O)c1cc(NC(=O)C2CCCC2)ccc1N1CCOCC1	9.3	-7.7	-2.5	23.1*	-0.5
COc1cccc(/C=N/NC(=O)c2oc3nc(-c4ccccc4)cc(-c4ccco4)c3c2N)c1	9.9	8.8	7.3	2.2	3.0
CCn1ccc(C(=O)NC2=NCCS2)n1	-2.3	-4.8	-0.8	24.0*	5.9
COc1ccc2cc3[n+](cc2c1O)CCc1cc2c(cc1-3)OCO2	17.0	31.5*	20.5*	11.3	24.5*
CN1C(=O)c2cccc3c(S(=O)(=O)NCc4ccco4)ccc1c23	3.7	3.0	5.1	21.7*	-6.9
Cc1nc2ccc(NC(=O)c3ccc(F)cc3Cl)cc2c(=O)[nH]1	2.9	-2.8	1.9	4.3	nt
CCC(Sc1nc2ccccc2[nH]1)C(=O)Nc1cc(C)on1 (stereo unspecified)	2.6	1.5	-0.5	-1.4	1.0
CCOC(=O)[C@]12CCCC=C1N(CCCOC)C(=O)[C@@H]2CC(=O)NCc1cccs1	-0.9	1.3	7.3	-4.5	nt
CCC1(C(=O)c2ccc(Cl)cc2)C2c3ccccc3OC(=O)C21C(=O)Nc1ccccc1 (stereo unspecified)	40.2*	-9.6	4.2	3.5	4.2
N#CC1=C2Sc3ccccc3N2CCCC1=O	-0.5	-1.4	0.0	3.9	-0.8
CC(OC(=O)c1ccc(NC(=O)CC#N)cc1)C(=O)Nc1ccc(Oc2ccccc2)cc1 (stereo unspecified)	22.1	-38.1	-91.5	-3.6	35.3*
CC(C)c1nnc(NC(=O)c2cccc(NC(=O)C(F)(F)F)c2)s1	0.6	-0.2	-5.9	21.9*	-1.6
Clc1ccc(N=c2ssnc2Cl)nc1	0.7	6.2	2.8	21.2*	0.0
CCc1nnc(NC(=O)c2ccc(S(=O)(=O)N3CCCC(C)C3)cc2)o1 (stereo unspecified)	11.5	0.7	4.2	-1.5	-2.3
Cc1cc(Nc2ccc(Cl)cc2)nc(NCc2ccccc2)n1	5.0	17.1	23.5*	0.9	-0.9
CS(=O)(=O)N[C@@H]1C[C@@H]2O[C@H](CO)CC[C@@H]2O[C@@H]1CCc1ccc(-c2ccccc2F)cc1	1.6	-0.9	0.8	-2.9	nt
COc1ccccc1C(=O)N1CCCC(c2nc(-c3cccs3)no2)C1 (stereo unspecified)	0.4	5.8	1.0	1.2	nt
CCN(C(=O)COc1ccccc1C(=O)NCc1ccccc1)C1CCS(=O)(=O)C1 (stereo unspecified)	0.0	-0.7	1.2	-0.3	1.4
SMILES	rCAG RNA binder	ABHD4 inh	SIAE inh	PRMT1 FP inh	TCR CD3 inh
CCc1ccc(CN(C)C(=O)c2cc(COc3cncc(Cl)c3)on2)cc1	0.1	-5.4	1.6	0.7	5.1
COc1ccc(S[C@]2(C(=O)NCc3ccccc3)CC(=O)N[C@@H]2c2ccc(OC)cc2)cc1	0.8	-3.8	-1.7	-1.6	nt
COc1ccccc1/C=C/C=N/n1c(-c2ccc(C)cc2)n[nH]c1=S	22.8	-13.3	-2.9	22.3*	-8.0
O=[N+]([O-])c1ccccc1S(=O)(=O)N1CCN(Cc2cc3c(cc2O)OCO3)CC1	0.3	6.1	3.0	14.8	5.6
O=C(Nc1cccc2ncccc12)c1ccc(-c2ccc(Br)cc2)o1	12.7	-4.0	1.3	24.6*	-2.2
CCCCC1=CC2=CC(=O)C(C)(OC(=O)CCc3ccccc3)C(=O)C2=CO1 (stereo unspecified)	21.9	13.5	-1.9	5.6	-1.8
Oc1ccc(Br)cc1CNc1cccc2cccnc12	9.3	20.9	12.8	-2.3	-4.7
CCOC(=O)c1sc2nc(CC(=O)OC)nc(NCc3ccco3)c2c1C	15.3	14.7	8.8	22.2*	-0.3
Cc1ccc(S(=O)(=O)N2[C@@H](c3ccc(C(C)(C)C)cc3)C(C(=O)O)=CC[C@H]2c2ccc(Cl)cc2)cc1	89.4*	21.7	nt	4.5	-10.4
CC1=C(C#N)C(=O)NC(=O)/C1=C\c1ccc(-c2cc(C)c(C)cc2[N+](=O)[O-])o1	55.3*	40.8*	-32.5	39.9*	-8.1
O=C1C=CC2(C=C1)O[C@H](Cc1ccccc1)[C@@H](Cc1ccccc1)O2	7.2	-13.8	2.3	51.1*	2.3
N#CCCCN1C(=O)C(=C(C#N)C#N)c2ccccc21	3.5	3.3	5.0	23.6*	6.1
O=C(Nc1ccc(C(O)(C(F)(F)F)C(F)(F)F)cc1)c1ccc(F)cc1F	nt	-23.2	-5.1	-1.1	nt
CCn1c2ccccc2c2cc(NC(=O)COC(=O)c3cc(F)cc(F)c3)ccc21	2.8	1.9	0.0	-1.4	nt
Cc1nc2sc(C(=O)NCc3ccc4c(c3)OCO4)c(N)c2c(C)c1Cl	12.7	-3.0	-0.7	21.9*	nt
O=C(CSc1nc(=O)n(CCCN2CCOCC2)c2c1CCCC2)Nc1cccc([N+](=O)[O-])c1	3.7	-8.0	7.1	5.7	1.4
N#Cc1c(C(F)(F)F)cc(-c2ccccc2Cl)[nH]c1=O	37.0*	-56.6	-76.0	3.4	-3.4
COc1ccc(-n2c(SCC(=O)N3CCCCC3C)nnc2-c2ccncc2)cc1 (stereo unspecified)	3.3	7.2	4.2	-1.5	nt
Cc1nc2ccc(S(=O)(=O)N3CCCCC3)cc2s1	-4.1	3.1	-3.3	0.2	1.1
CC(Sc1nc(N)cc(=O)[nH]1)C(=O)Nc1cccc(Cl)c1 (stereo unspecified)	7.1	-3.5	-10.4	1.8	2.6
N#CC1=C(Nc2ccccc2Cl)SC(c2ccccc2O)NC1=O (stereo unspecified)	21.3	4.7	-2.5	24.4*	0.1

Screens as filed in PubChem BioAssay.
